Compound activity (PubChem)
Compounds with a hit are over-represented: about 4.8% of the library has one in this group of screens.
NALP1 inh: NALP1 inhibition; S. cerevisiae NALP1/ASC/caspase-1 growth, X-gal OD620, 72 h; inhibition, % at 10 µM; 280,000 tested, 0.61% active; in the data active means inhibition mostly above about 24%, no sharp cut-off; inactive means mostly below about 32%
ATG4B inh: ATG4B (human) cysteine protease inhibition; ATG4B cleavage of LC3-PLA2, NBD-HPC fluorescence, 1 h; 340,000 tested, 0.51% active; AID 504462; Q9Y4P1; inhibition, % at 8.33 µM; in the data active means inhibition above about 40%
ALR H2O2 inh: human ALR oxidase inhibition via reduced H2O2. P55789. purified ALR, DTT oxidation, H2O2 HRP-luminol luminescence. inhibition, % (concentration not given with the values). 290,000 tested, 3.8% active. AID 485317;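 active means mean replicate inhibition above about 79%, with every replicate also reaching it, limit read from the data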
Target sequence (P55789 whole entry, looked up): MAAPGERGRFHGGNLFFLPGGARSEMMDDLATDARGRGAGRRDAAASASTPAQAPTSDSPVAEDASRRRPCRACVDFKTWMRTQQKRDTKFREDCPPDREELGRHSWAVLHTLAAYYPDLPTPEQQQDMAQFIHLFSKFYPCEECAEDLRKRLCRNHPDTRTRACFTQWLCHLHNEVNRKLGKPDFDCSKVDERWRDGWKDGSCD
NLRP3 yeast inh: inhibitors of NALP3 inflammasome in yeast; 330,000 tested, 0.39% active; inhibition, % at 10 µM; Yeast reconstituted NLRP3/ASC/caspase-1, beta-gal luminescence, 24 h;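 active means inhibition of 50% or more; inactive means inhibition below 50%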;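 further: plate controls were induced DMSO wells for no effect and uninduced yeast grown without galactose for full effect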
Calb FLC: affects C. albicans growth with fluconazole. 300,000 tested, 0.57% active. growth inhibition, % (no concentration beside the values). C. albicans CaCi-2 + fluconazole, Alamar Blue growth, 48 h;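 active means growth inhibition above about 58% in most replicates, limit read from the data, passing the limit was not always enough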;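 further: all wells also contain fluconazole at 8 µg/ml as a sub-toxic cotreatment; 0% = median of DMSO wells and 100% = median of geldanamycin control wells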
UCH37 DUB inh: inhibitors of human deubiquitinating enzyme UCH37; Q9Y5K5; purified proteasome/UCH37, Ub-AMC cleavage fluorescence; inhibition, % (no concentration beside the values); AID 588478; 330,000 tested, 0.33% active;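 active means mean inhibition over replicate wells above about 20%, limit read from the data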;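 further: 0% = compound-free wells with enzyme and 100% = wells lacking proteasome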
Target sequence (Q9Y5K5 whole entry, looked up): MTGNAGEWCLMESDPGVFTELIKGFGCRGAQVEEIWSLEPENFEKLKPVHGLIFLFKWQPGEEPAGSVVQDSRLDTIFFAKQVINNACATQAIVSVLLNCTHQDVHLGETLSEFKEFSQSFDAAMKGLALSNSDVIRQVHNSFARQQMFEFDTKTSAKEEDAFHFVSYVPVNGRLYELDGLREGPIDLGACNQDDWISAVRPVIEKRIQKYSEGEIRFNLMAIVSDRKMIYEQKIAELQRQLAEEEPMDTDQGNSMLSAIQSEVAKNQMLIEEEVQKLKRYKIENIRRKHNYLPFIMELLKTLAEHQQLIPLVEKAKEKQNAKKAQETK
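system = Proteasome-associated human UCH37 deubiquitinase | amount = 0.15 nM proteasome as dispensed | medium = pH 7.4 Tris-HCl (50 mM) with ovalbumin, ATP-MgCl2, DTT | incubation = 30 min preincubation with enzyme, 25 min cleavage at room temperature | detection = AMC fluorescence 355/460 nm | read-out basis = percent inhibition | controls = no-proteasome and no-compound wells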
NALP3 yeast conf: NALP3 inhibition confirmation in yeast; yeast expressing human NALP3, luminescence; 1,300 tested, 81% active; shares compounds with NLRP3 yeast inh; inhibition, % at 10 µM; in the data active means inhibition above about 48%
Casp1 ASC ctr: active in yeast caspase-1-ASC counter-screen for NALP3 inhibitors | shares compounds with NLRP3 yeast inh | yeast expressing Caspase-1-ASC, luminescence counter screen | inhibition, % at 10 µM | 1,000 tested, 66% active | AID 488784
NALP3 retest: confirmation retest of NALP3 inhibitors in yeast. AID 488794. inhibition, % at 10 µM. 1,000 tested, 53% active. yeast expressing human NALP3, luminescence read-out. shares compounds with NLRP3 yeast inh
The depositor's hits bear a star; ? = inconclusive; / = no result shown. Unless noted, no stated cut-off is given here; in the data, active means inhibition above about 50%; inactive means the rest.

SMILES	NALP1 inh	ATG4B inh	ALR H2O2 inh	NLRP3 yeast inh	Calb FLC	UCH37 DUB inh	NALP3 yeast conf	Casp1 ASC ctr	NALP3 retest
C(=C\n1nnc2ccccc21)/c1ccccn1	/	-6.7	/	53.1*	-3.5	4.0	71.4*	36.9	/
COc1ccc2nc(NC(=O)CSCc3c(C)noc3C)sc2c1	/	-1.2	0.8	11.1	14.5	5.2	/	/	/
Cc1sc(NC(=O)c2ccc(=O)n(C)n2)nc1-c1ccccc1	5.0	-7.4	7.9	36.4	2.2	5.6	/	/	/
COc1ccccc1NC(=O)CCC(=O)NN=C(C)c1ccc(C)cc1	/	/	/	/	/	-0.6	/	/	/
O=S(=O)(NC1CC2CCC1C2)c1ccc(Br)cc1 (configuration not stated)	19.4	-7.9	-14.0	43.2	-69.6	4.3	/	/	/
C=C(Cl)COc1ccc2c(CC)cc(=O)oc2c1	2.4	3.7	-9.9	50.8*	/	-38.7	44.1	64.3*	56.4*
CC(C)Nc1nc(NC(C)C)nc(Oc2ccc(C=NO)cc2)n1	/	/	/	/	/	0.4	/	/	/
Cc1ccccc1-c1cc2c(nn1)-c1ccccc1C2=O	16.7	9.5	-35.2	60.6*	-11.6	14.2	55.0*	25.8	35.8
CC1(C)CC(NC(=O)c2ccccc2)CC(C)(C)N1	7.1	-3.6	/	-3.9	-8.5	1.4	/	/	/
Cc1nn(-c2ccccc2)cc1C(=S)Nc1ccccc1	32.2	23.2	3.4	52.1*	-13.3	2.2	63.1*	57.1*	57.7*
Cc1cc(C)c2c(N)c(-c3nc4ccccc4[nH]3)sc2n1	-6.5	-11.3	16.3	50.1*	-16.9	-2.3	61.9*	37.0	41.0
CCOc1ccccc1CN1CCN(Cc2nc3c(s2)CCCC3)CC1CCO (configuration not stated)	35.1*	4.4	-18.2	16.9	-36.2	1.5	/	/	/
O=C(Nc1ccc2oc(-c3ccncc3)nc2c1)c1cccs1	6.6	-12.7	-0.2	58.6*	26.2	-12.5	84.0*	66.3*	65.6*
Cc1c(C(=O)Nc2cc(F)cc(F)c2)cnn1-c1ccccc1	24.1	-1.8	/	71.2*	-12.3	0.6	76.2*	75.8*	69.8*
COc1ccc(OC)c(Nc2cc3ccccc3c(=O)[nH]2)c1	/	8.2	31.1	-3.5	17.3	-2.1	/	/	/
COc1ccccc1-n1c(-c2ccccc2)c[nH]c1=S	1.0	-1.8	/	/	-10.9	1.8	/	/	/
CCc1nc(Nc2ccccc2O)c2oc3ccccc3c2n1	22.1	5.5	-4.8	15.6	-7.3	8.9	/	/	/
Cc1nc2ccc(NC(=O)c3cccs3)cc2s1	-3.9	-5.5	-0.9	64.6*	4.0	1.4	77.4*	62.0*	71.2*
CSc1ccc(C=NN2CCN(Cc3ccccc3)CC2)cc1	/	/	/	/	/	0.4	/	/	/
N#CC(=NNc1ccc(S(=O)(=O)N2CCc3ccccc32)cc1)C(N)=S	/	/	/	/	/	8.1	/	/	/
CCC1Nc2ncnc(N3CCN(c4ccccn4)CC3)c2N(Cc2ccc(Br)cc2)C1=O (configuration not stated)	/	3.5	4.0	55.7*	/	2.5	69.6*	48.4	65.7*
CC1CN(C(=O)COC(=O)c2ccc(Cl)nc2)CC(C)O1 (configuration not stated)	13.9	-2.8	91.4*	-1.6	-0.4	0.4	/	/	/
COc1ccc(-c2ccc(SCC(=O)NCc3ccco3)nn2)cc1	3.2	1.8	0.6	-111.9	-3.6	1.7	-0.7	/	/
Clc1ccc(SCc2cc(N3CCOCC3)nc(-c3ccccn3)n2)cc1	9.7	-3.7	0.3	50.8*	0.6	0.3	57.0*	55.4*	53.6*
Cn1c(=O)c(C(=O)NNC(=O)c2ccccc2Br)c(O)c2ccccc21	5.7	1.1	0.9	58.8*	1.3	-0.2	84.0*	53.1*	65.3*
SMILES	NALP1 inh	ATG4B inh	ALR H2O2 inh	NLRP3 yeast inh	Calb FLC	UCH37 DUB inh	NALP3 yeast conf	Casp1 ASC ctr	NALP3 retest
CCOc1ccc(C=NOCC(=O)Nc2ccc3c(c2)OCO3)cc1	/	/	/	/	/	0.2	/	/	/
O=C(C[n+]1ccccc1)N/N=C/c1cc(Br)ccc1O	-7.6	5.6	18.4	63.7*	-21.0	/	66.5*	51.4*	65.6*
CC1CN(CC(=NO)C23CC4CC(CC(C4)C2)C3)CC(C)O1 (configuration not stated)	/	/	/	/	/	1.5	/	/	/
Cn1c(CSCc2ccc(F)cc2)n[nH]c1=S	-13.7	-3.4	6.5	16.9	-5.5	1.9	/	/	/
CC(=C/c1ccccc1)/C=N/NC(=O)c1cccs1	-8.4	1.4	-3.0	55.5*	5.1	/	23.9	/	/
CCOc1ccc(-n2c(-c3ccccc3)c[nH]c2=S)cc1	-5.7	5.5	1.6	58.8*	-11.9	4.4	58.2*	22.4	24.6
CCC1Nc2ncnc(N3CCN(c4ccccn4)CC3)c2N(Cc2ccc(Cl)cc2)C1=O (configuration not stated)	/	3.8	15.9	50.5*	0.9	1.5	59.8*	37.8	51.6*
CC(C)CCNC(=O)c1ccc(-c2ccccc2)cc1	-0.3	/	-11.4	52.1*	1.3	3.7	61.0*	47.1	36.0
CNC(=O)c1c(O)c2cccc3c2n(c1=O)CC3	/	-1.5	-13.1	53.7*	12.2	-2.4	60.0*	40.5	36.5
COc1ccccc1CNc1ncccc1[N+](=O)[O-]	24.3	-0.8	-3.0	50.0*	-1.0	3.2	47.8*	37.4	39.4
CC(=O)OCC(=O)[C@H]1CC[C@H]2[C@@H]3CC=C4C[C@@H](O)CC[C@]4(C)[C@H]3CC[C@]12C	51.0	-5.2	0.4	65.1*	34.6	0.7	77.2*	55.5*	47.5
CC(C)CC(NC(=O)c1ccccc1)C(=O)NN=Cc1ccco1 (configuration not stated)	/	/	/	/	/	-1.5	/	/	/
CCCCc1c(C)c(C#N)c2[nH]c3ccccc3n2c1=O	9.0	-1.0	4.0	58.2*	6.1	-21.6	78.3*	-1.2	19.7
CCOC(=O)COc1ccc(/C=C2/C(=O)NN(c3ccc(F)cc3)C2=O)cc1OC	28.8	-0.9	65.0	8.5	-18.2	2.7	/	/	/
C/C(=N\NC(=O)c1ccc(Cl)cc1)c1ccccn1	36.2*	6.1	0.6	71.8*	15.9	/	85.5*	94.0*	83.4*
CC(C)c1ccc(CN(C(=O)c2cc3ccccc3oc2=O)C2CCS(=O)(=O)C2)cc1 (configuration not stated)	7.2	-4.8	-0.4	-1.9	-3.6	1.4	/	/	/
CCCCOc1ccc(C(=O)Oc2ccc(C)nc2)cc1	28.5	-5.2	3.5	79.6*	?	2.5	86.7*	92.4*	83.8*
CCc1nnc(NN=Cc2ccccc2F)n1N	/	/	/	/	/	3.8	/	/	/
Cc1noc(C)c1C(=O)Nc1nc2ccc(F)cc2s1	/	3.7	-2.4	65.2*	/	0.0	49.8*	62.5*	54.4*
CC(=O)Nc1ccc(NC(=O)C(C)OC(=O)CCCN=C2NS(=O)(=O)c3ccccc32)cc1 (configuration not stated)	/	3.0	-7.7	-6.3	13.2	0.8	/	/	/
CCN(CC)c1ccc(NC(=O)CSC(=O)c2ccccc2)cc1	/	-1.6	99.2*	55.8*	/	9.2	54.2*	56.5*	42.2
O=c1cccccc1NN=C1CCCCC1	/	12.0	-9.2	6.4	-10.2	1.6	/	/	/
CCOc1ccc(-c2nc(CS(=O)(=O)CC(=O)NCc3ccc(F)cc3)c(C)o2)cc1	6.4	-2.7	24.7	6.9	-3.6	0.4	/	/	/
CC(=NNC(=O)CCc1ccccc1)c1ccc(Br)cc1	/	/	/	/	/	3.8	/	/	/
